In ChEMBL document CHEMBL3045704, “Biflavonoids isolated from Selaginella lepidophylla inhibit photosynthesis in spinach chloroplasts” (J Agric Food Chem, 2008):
Active and inactive are the calls of the source. The rule behind the calls is not given here.

Assays:
Spinacia oleracea [1] = experiment: Inhibition of ATP synthesis in Spinacia oleracea (spinach) leaves intact chloroplasts; assay type: functional; conditions: read-out: I50
Spinacia oleracea [2] = experiment: Inhibition of thylakoid membrane bound Magnesium-transporting Mg2+ ATPase in Spinacia oleracea (spinach) leaves chloroplasts assessed as enzyme activity at 300 uM; design: scale not given: the % may be the effect or the level left
How it was run: (§1)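 Chloroplasts were ground in 350 mM sorbitol, 5 mM ascorbate and 20 mM MES pH 6.5, centrifuged 3000g for 60 s, washed, and resuspended in 35 mM HEPES pH 7.6. Light-triggered thylakoid-bound Mg2+-ATPase was assayed via released Pi (Sumner method), expressed as µM P/mg Chl/h and as % of control. Tested at 100–300 µM, or NH4Cl at 1–6 mM.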

[3] = molecular target: T1, Photosystem I iron-sulfur center (Spinacia oleracea) (UniProt P10098); experiment: Inhibition of photosystem I in Spinacia oleracea (spinach) leaves intact chloroplasts assessed as electron transport flow from DCPIP to MV at 100 uM; design: scale not given: the % may be the effect or the level left
T1 sequence (whole entry): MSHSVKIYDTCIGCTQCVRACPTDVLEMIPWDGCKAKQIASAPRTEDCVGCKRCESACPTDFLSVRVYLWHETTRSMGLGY
How it was run: (§2)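 Uncoupled PSI flow, reduced DCPIP to MV, in basal electron transport medium (3 mL). Additions: 10 µM DCMU, 100 µM DCPIP, 300 µM ascorbate and 6 mM NH4Cl. O2 uptake was monitored with a Clark electrode.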

Spinacia oleracea [4] = experiment: Inhibition of uncoupled electron transport flow in Spinacia oleracea (spinach) leaves intact chloroplasts at 300 uM; assay type: functional
[5] = molecular target: Photosystem II protein D1 (Spinacia oleracea) (UniProt P69560); experiment: Inhibition of photosystem II in Spinacia oleracea (spinach) leaves intact chloroplasts assessed as electron transport flow from H2O to DCPIP at 100 uM; design: scale not given: the % may be the effect or the level left
How it was run: (§3)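 Uncoupled PSII, water to DCPIP, was followed as DCPIP-supported O2 evolution on a Clark electrode. Medium: basal electron transport medium with 1 µM DBMIB, 100 µM DCPIP, 300 µM K3[Fe(CN)6] and 6 mM NH4Cl, without MV. I50 values were calculated.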

Spinacia oleracea [6] = experiment: Inhibition of thylakoid membrane bound Magnesium-transporting Mg2+ ATPase in Spinacia oleracea (spinach) leaves chloroplasts assessed as enzyme activity at 100 uM; design: scale not given: the % may be the effect or the level left; how it was run: as §1
[7] = molecular target: T1, Photosystem I iron-sulfur center (Spinacia oleracea); experiment: Inhibition of photosystem I in Spinacia oleracea (spinach) leaves intact chloroplasts assessed as electron transport flow from TMQH2 to MV at 300 uM; design: scale not given: the % may be the effect or the level left
How it was run: (§4)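 Electron flow from TMQH2 to MV was determined polarographically with a Clark electrode in basal electron transport medium.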

[8] = molecular target: T1, Photosystem I iron-sulfur center (Spinacia oleracea); experiment: Inhibition of photosystem I in Spinacia oleracea (spinach) leaves intact chloroplasts assessed as electron transport flow from DCPIP to MV at 200 uM; design: scale not given: the % may be the effect or the level left; how it was run: as §2
[9] = molecular target: Photosystem II protein D1 (Spinacia oleracea) (UniProt P69560); experiment: Inhibition of photosystem II in Spinacia oleracea (spinach) leaves intact chloroplasts assessed as electron transport flow from H2O to DCPIP at 200 uM; design: scale not given: the % may be the effect or the level left; how it was run: as §3
[10] = molecular target: T1, Photosystem I iron-sulfur center (Spinacia oleracea); experiment: Inhibition of photosystem I in Spinacia oleracea (spinach) leaves intact chloroplasts assessed as electron transport flow from TMQH2 to MV at 200 uM; design: scale not given: the % may be the effect or the level left; how it was run: as §4
[11] = molecular target: T1, Photosystem I iron-sulfur center (Spinacia oleracea); experiment: Inhibition of photosystem I in Spinacia oleracea (spinach) leaves intact chloroplasts assessed as electron transport flow from TMQH2 to MV at 100 uM; design: scale not given: the % may be the effect or the level left; how it was run: as §4
Spinacia oleracea [12] = experiment: Inhibition of thylakoid membrane bound Magnesium-transporting Mg2+ ATPase in Spinacia oleracea (spinach) leaves chloroplasts assessed as enzyme activity at 200 uM; design: scale not given: the % may be the effect or the level left; how it was run: as §1
[13] = molecular target: Photosystem II protein D1 (Spinacia oleracea) (UniProt P69560); experiment: Inhibition of photosystem II in Spinacia oleracea (spinach) leaves intact chloroplasts assessed as electron transport flow from H2O to DCPIP at 300 uM; design: scale not given: the % may be the effect or the level left; how it was run: as §3
[14] = molecular target: T1, Photosystem I iron-sulfur center (Spinacia oleracea); experiment: Inhibition of photosystem I in Spinacia oleracea (spinach) leaves intact chloroplasts assessed as electron transport flow from DCPIP to MV at 300 uM; design: scale not given: the % may be the effect or the level left; how it was run: as §2
Spinacia oleracea [15] = experiment: Increase in chlorophyll a fluorescence in freshly lysed Spinacia oleracea (spinach) leaves chloroplasts at 10 uM
[16] = molecular target: T1, Photosystem I iron-sulfur center (Spinacia oleracea); experiment: Inhibition of photosystem I in Spinacia oleracea (spinach) leaves chloroplasts assessed as effect on partial reaction from PMS reduced with ascorbate to MV using KCN treated thylakoids
How it was run: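 Chloroplasts were held in basal medium with 30 mM KCN for 60 min at 4 °C in the dark to release plastocyanin. They were then diluted in sucrose/30 mM HEPES-NaOH pH 7.2/2 mM MgCl2, centrifuged 5000g for 2 min and resuspended. Flow from 100 µM PMS/300 µM ascorbate to MV was assayed in basal medium plus 1 µM DBMIB.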

[17] = molecular target: T1, Photosystem I iron-sulfur center (Spinacia oleracea); experiment: Inhibition of photosystem I in Spinacia oleracea (spinach) leaves intact chloroplasts assessed as electron transport flow from TMQH2 to MV at 50 uM; design: scale not given: the % may be the effect or the level left; how it was run: as §4
[18] = molecular target: Photosystem II protein D1 (Spinacia oleracea) (UniProt P69560); experiment: Inhibition of photosystem II in Spinacia oleracea (spinach) leaves intact chloroplasts assessed as electron transport flow from H2O to DCPIP at 50 uM; design: scale not given: the % may be the effect or the level left; how it was run: as §3
[19] = molecular target: T1, Photosystem I iron-sulfur center (Spinacia oleracea); experiment: Inhibition of photosystem I in Spinacia oleracea (spinach) leaves intact chloroplasts assessed as electron transport flow from DCPIP to MV at 50 uM; design: scale not given: the % may be the effect or the level left; how it was run: as §2
Spinacia oleracea [20] = experiment: Inhibition of uncoupled electron transport flow in Spinacia oleracea (spinach) leaves intact chloroplasts; assay type: functional; conditions: read-out: I50
[21] = molecular target: Photosystem II protein D1 (Spinacia oleracea) (UniProt P69560); experiment: Inhibition of photosystem II in freshly lysed Spinacia oleracea (spinach) leaves chloroplasts assessed as induction of loss of reactions centers capacity to capture excitons at 300 to 900 uM
How it was run: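 JIP-test on Chl a fluorescence transients of freshly lysed spinach chloroplasts, dark-adapted 5 min at 20 µg/mL Chl. Measured at room temperature with a Handy PEA at 300, 600 and 900 µM. Parameters such as […] VJ were derived from the curves and expressed relative to control (%). Results are the average of three replicates.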

Spinacia oleracea [22] = experiment: Inhibition of basal electron transport flow in Spinacia oleracea (spinach) leaves intact chloroplasts at 88 uM; assay type: functional
[23] = molecular target: Photosystem II protein D1 (Spinacia oleracea) (UniProt P69560); experiment: Inhibition of photosystem II in Spinacia oleracea (spinach) leaves intact chloroplasts assessed as electron transport flow from H2O to SiMo at 100 uM; design: scale not given: the % may be the effect or the level left
How it was run: (§5)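 Uncoupled partial PSII reaction, water to silicomolybdate, measured by Clark electrode O2 evolution. Basal medium (sorbitol/KCl/MgCl2/KCN/30 mM tricine pH 8) was supplemented with 200 µM SiMo, 10 µM DCMU and 6 mM NH4Cl, without MV. I50 values were calculated.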

[24] = molecular target: Photosystem II protein D1 (Spinacia oleracea) (UniProt P69560); experiment: Inhibition of photosystem II in Spinacia oleracea (spinach) leaves intact chloroplasts assessed as electron transport flow from H2O to SiMo at 300 uM; design: scale not given: the % may be the effect or the level left; how it was run: as §5
[25] = molecular target: Photosystem II protein D1 (Spinacia oleracea) (UniProt P69560); experiment: Inhibition of photosystem II in Spinacia oleracea (spinach) leaves intact chloroplasts assessed as electron transport flow from H2O to SiMo at 200 uM; design: scale not given: the % may be the effect or the level left; how it was run: as §5
[26] = molecular target: Photosystem II protein D1 (Spinacia oleracea) (UniProt P69560); experiment: Inhibition of photosystem II in Spinacia oleracea (spinach) leaves intact chloroplasts assessed as electron transport flow from DPC to DCPIP at 200 uM; design: scale not given: the % may be the effect or the level left
How it was run: (§6)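 Thylakoids (45 µg Chl) were pretreated with 0.8 M Tris pH 8.0 for 30 min at 4 °C, centrifuged 5000g for 2 min and resuspended in reaction medium. Electron flow from DPC to DCPIP was read spectrophotometrically at 600 nm, with DCPIP reduction quantified by its molar extinction coefficient. I50 values were calculated.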

[27] = molecular target: Photosystem II protein D1 (Spinacia oleracea) (UniProt P69560); experiment: Inhibition of photosystem II in Spinacia oleracea (spinach) leaves intact chloroplasts assessed as electron transport flow from DPC to DCPIP at 100 uM; design: scale not given: the % may be the effect or the level left; how it was run: as §6
[28] = molecular target: Photosystem II protein D1 (Spinacia oleracea) (UniProt P69560); experiment: Inhibition of photosystem II in Spinacia oleracea (spinach) leaves intact chloroplasts assessed as electron transport flow from DPC to DCPIP at 300 uM; design: scale not given: the % may be the effect or the level left; how it was run: as §6
Spinacia oleracea [29] = experiment: Inhibition of thylakoid membrane bound Magnesium-transporting Mg2+ ATPase in Spinacia oleracea (spinach) leaves chloroplasts assessed as enzyme activity at 3 mM; design: scale not given: the % may be the effect or the level left; how it was run: as §1
Spinacia oleracea [30] = experiment: Inhibition of thylakoid membrane bound Magnesium-transporting Mg2+ ATPase in Spinacia oleracea (spinach) leaves chloroplasts assessed as enzyme activity at 1 mM; design: scale not given: the % may be the effect or the level left; how it was run: as §1
Spinacia oleracea [31] = experiment: Inhibition of thylakoid membrane bound Magnesium-transporting Mg2+ ATPase in Spinacia oleracea (spinach) leaves chloroplasts assessed as enzyme activity at 6 mM; design: scale not given: the % may be the effect or the level left; how it was run: as §1

| IC50 (Spinacia oleracea [1]) [µM] | Activity (Spinacia oleracea [2]) [%] | Activity [3] [%] | Activity [5] [%] | Activity (Spinacia oleracea [6]) [%] | Activity [7] [%] | Activity [8] [%] | Activity [9] [%] | Activity [10] [%] | Activity [11] [%] | Activity (Spinacia oleracea [12]) [%] | Activity [13] [%] | Activity [14] [%] | SMILES | Inhibition % (Spinacia oleracea [4]) [%] | other results |
| --- | --- | --- | --- | --- | --- | --- | --- | --- | --- | --- | --- | --- | --- | --- | --- |
| 79 | 20 | 100 | 100 | 63 | 100 | 100 | 100 | 100 | 100 | 44 | 100 | 100 | COc1cc(O)cc2c1C(=O)CC(c1ccc(O)c(-c3c(O)cc4oc(-c5ccc(O)cc5)cc(=O)c4c3O)c1)O2 (stereo not drawn) | 25 | – |
| 44 | 76 | 100 | 57 | 76 | 100 | 100 | 43 | 100 | 100 | 76 | 29 | 100 | O=c1cc(-c2ccc(O)c(-c3c(O)cc4oc(-c5ccc(O)cc5)cc(=O)c4c3O)c2)oc2cc(O)cc(O)c12 [ROBUSTAFLAVONE] | – | IC50 (Spinacia oleracea [20]): 88 µM; inhibition [21]: Active; inhibition (Spinacia oleracea [22]): 22%; Activity [23]: 100%; Activity [24]: 50%; Activity [25]: 50%; Activity [26]: 35%; Activity [27]: 89%; Activity [28]: 9% |

More lines, now with the values behind:

| SMILES | IC50 (Spinacia oleracea [1]) [µM] | Activity (Spinacia oleracea [2]) [%] | Activity [3] [%] | Activity [5] [%] | Activity (Spinacia oleracea [6]) [%] | Activity [7] [%] | Activity [8] [%] | Activity [9] [%] | Activity [10] [%] | Activity [11] [%] | Activity (Spinacia oleracea [12]) [%] | Activity [13] [%] | Activity [14] [%] | Inhibition % (Spinacia oleracea [4]) [%] | other results |
| --- | --- | --- | --- | --- | --- | --- | --- | --- | --- | --- | --- | --- | --- | --- | --- |
| CN(C)C(=O)Nc1ccc(Cl)c(Cl)c1 | – | – | – | – | – | – | – | – | – | – | – | – | – | – | Activity (Spinacia oleracea [15]): Active |
| O=C1CC(c2ccc(O)c(-c3c(O)cc4oc(-c5ccc(O)cc5)cc(=O)c4c3O)c2)Oc2cc(O)cc(O)c21 (stereo not drawn) [2,3-DIHYDROROBUSTAFLAVONE] | 39 | 34 | 74 | 100 | 53 | 72 | 71 | 100 | 74 | 98 | 47 | 100 | 71 | 32 | inhibition [16]: inactive; Activity [17]: 100%; Activity [18]: 100%; Activity [19]: 96% |
| Cl.N | – | – | – | – | – | – | – | – | – | – | – | – | – | – | Activity (Spinacia oleracea [29]): 240%; Activity (Spinacia oleracea [30]): 206%; Activity (Spinacia oleracea [31]): 124% |
